An excerpt weighted towards active compounds, which were near 3.9% of everything screened.
TMEM16A act = TMEM16A chloride channel activators or potentiators, primary screen, cell-based, HTS; B-score at 10 µM; Anoctamin-1 (Mus musculus), Q8BHY3; HEK293 TMEM16A/YFP-H148Q/I152L, iodide quench fluorescence; active compounds read low; AID 623877, 2012; 340,000 compounds, 0.3% hits;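 active = fluorescence-ratio B-score plate-corrected deviation score at least 3 library SD below zero, with starting fluorescence score within 5 deviations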;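 also: channel opened by trigger with iodide after compound preincubation; score built on the fluorescence ratio of max minus min over baseline; more negative score means more quench and so TMEM16A activation or potentiation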
CRFR2-BP antag = antagonists of CRF-BP/CRF-R2 complex, primary screen, cell-based, HEK293, calcium dye fluorescence, uHTS | CRF-induced calcium fluorescence | inhibition, % at 11.8 µM | 350,000 compounds, 0.59% hits | AID 588475, 2011;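 active = inhibition of the ligand-induced calcium signal above about 50% at the single tested concentration, limit read from the data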
TAAR1 antagonist = human TAAR1 antagonists, primary screen, Fluo-8 calcium fluorescence, CHO RD-HGA16 cells. Trace amine-associated receptor 1 (Homo sapiens), Q96RJ0. antagonist. inhibition, % at 3 µM. 360,000 compounds, 1.5% hits;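 active = inhibition above a per-plate cutoff, the mean inhibition of test compounds on that plate plus 3 SD, cut at about 49% in these data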
Target sequence (Q96RJ0 whole entry, looked up): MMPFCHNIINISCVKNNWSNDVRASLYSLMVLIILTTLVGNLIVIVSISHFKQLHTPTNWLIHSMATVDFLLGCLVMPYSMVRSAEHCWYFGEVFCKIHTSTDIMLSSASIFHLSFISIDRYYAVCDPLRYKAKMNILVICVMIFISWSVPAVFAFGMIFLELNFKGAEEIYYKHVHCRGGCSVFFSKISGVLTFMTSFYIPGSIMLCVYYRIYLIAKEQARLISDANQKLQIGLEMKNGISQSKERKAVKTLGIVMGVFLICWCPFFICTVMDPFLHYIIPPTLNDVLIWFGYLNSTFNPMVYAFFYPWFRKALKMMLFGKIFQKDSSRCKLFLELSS
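Test system: hTAAR1-expressing CHO RD-HGA16 cells, Gα16-coupled; Probe or stimulus: EC80 β-phenethylamine stimulus; Compound dosing: single nominal final test compound concentration of 3 µM; Timing: 140 s kinetic read after compound, 140 s after agonist; Signal: Fluo-8 calcium-sensitive fluorescence; Measure: % inhibition of agonist calcium response; Controls: DMSO and EC80 PEA controls.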
TAAR1 agonist = human TAAR1 agonists, primary screen, Fluo-8 calcium fluorescence, CHO RD-HGA16 cells; Trace amine-associated receptor 1 (Homo sapiens), Q96RJ0; vehicle wells 0%, saturating PEA agonist 100%; activation, % at 3 µM; 360,000 compounds, 0.99% hits;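 active = activation above the mean activation of all test compounds in the run plus 3 SD, cut at about 38% in these data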
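Assay system – CHO-derived RD-HGA16 cells with stable Gα16 and human TAAR1 · Compound dosing – one-point dosing at 3 µM (nominal) · Incubation – 17-24 h seeding, 75 min 37 °C dye, 30 min RT · Measured by – kinetic Fluo-8 calcium fluorescence · Control set – DMSO vehicle as 0%, PEA at EC100 as 100% · Repeats – single well for each compound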
CRFBP-R2 agonist = agonists of CRF-BP/CRF-R2 complex, primary screen, cell-based, HEK293, calcium dye fluorescence, uHTS; CRF-binding protein / CRF receptor 2 complex (human); calcium dye fluorescence (FLIPR); percent of saturating CRF peptide response; activation, % at 13.2 µM; 350,000 compounds, 0.46% hits; AID 588473, 2011;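 active = activation of at least 50%, plus an integration ratio under a set limit after plate pattern correction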
TMEM16A inh = TMEM16A chloride channel inhibitors, primary screen, cell-based, HTS | HEK293 TMEM16A/YFP iodide influx fluorescence, ionomycin | normalized B-score (activity score, 25-100; higher = stronger inhibition) at 10 µM | 310,000 compounds, 1.2% hits | AID 588511, 2011;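 active = ratio plate-corrected score three or more library SD toward inhibition, starting fluorescence score within five deviations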;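 also: score derived from kinetic fluorescence span divided by baseline fluorescence per well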
TMEM16A reconf = TMEM16A chloride channel inhibitors, confirmation, cell-based, re-confirmation | 2,300 compounds, 39% hits | HEK293 TMEM16A/YFP-H148Q, iodide quench fluorescence; ionomycin added to raise cell calcium | shares compounds with TMEM16A inh | inhibition, % at 10 µM;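 active = mean duplicate percent inhibition, scaled so buffer wells are 0 and the reference blocker 100, over three buffer SD above buffer mean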
TMEM16A Ca cntr = calcium mobilization in TMEM16A/YFP HEK293 cells, confirmation, counter-screen for TMEM16A inhibitor project. AID 652231, 2013. calcium response (% of ionomycin), % at 10 µM. Fluo4 calcium mobilization. shares compounds with TMEM16A inh. 2,300 compounds, 2% hits;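 active = duplicate-averaged calcium signal over 20% of the ionomycin maximum, relative to buffer baseline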;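 also: each well's signal is peak minus trough fluorescence divided by its pre-addition baseline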
YFP-HEK293 quench = iodide YFP quench changes in parental YFP-HEK293, counter-screen for TMEM16A inhibitor project, cell-based; YFP ratio F(max-min)/F0 at 10 µM; 2,300 tested, under 10 active; shares compounds with TMEM16A inh; ionomycin;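 active = yellow fluorescent protein signal ratio exceeding the buffer control mean by over 5 SD of those controls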;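 also: ratio is mean of duplicate wells from kinetic YFP trace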
ClC-1 rat inh = ClC-1 chloride channel inhibition, selectivity assay for TMEM16A inhibitor project, cell-based, voltage-dependent ClC-1; shares compounds with TMEM16A inh; 2,300 tested, under 10 active; AID 652236, 2013; ratio percent, % at 10 µM; CHO ClC-1-YFP, iodide influx fluorescence quench; iodide control reads 0, buffer control 100;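 active = duplicate-mean ratio percent above the mean of iodide-only control wells, which defines zero, plus 5 of their SD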;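 also: higher percent means stronger block of ClC-1 iodide influx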
Of the large screens only hits and unclear results are named; the others gave an inactive call (follow-up assays come after a bar, where shown).

CC(C)(C)C(=O)Nc1ccc(S(=O)(=O)Nc2nccs2)cc1	none
O=C(CCN1C(=O)COc2ccccc21)N1CCCCC1	none | TMEM16A reconf inactive | TMEM16A Ca cntr inactive | YFP-HEK293 quench inactive | ClC-1 rat inh inactive
Cc1c(C(=O)NCc2ccccc2C(F)(F)F)sc(=O)n1Cc1ccc(Cl)c(Cl)c1	none (no result: TMEM16A act, CRFR2-BP antag, CRFBP-R2 agonist, TMEM16A inh)
Nc1sc(Cc2ccccc2)cc1C(=O)NC1CCCCC1	none (no result: TMEM16A act, CRFR2-BP antag, CRFBP-R2 agonist, TMEM16A inh)
C=CCn1c(SCC(=O)NC(C)(C)C)nnc1-c1ccccc1O	TMEM16A inh 100 | TMEM16A reconf inactive | TMEM16A Ca cntr inactive | YFP-HEK293 quench inactive | ClC-1 rat inh inactive
CCc1cccc(NC(=O)CCc2nc(-c3cccs3)no2)c1	none
O=C(CSc1nc2ccccc2o1)Nc1ccc(N2CCOCC2)c(Cl)c1	TMEM16A inh 100 | TMEM16A reconf 24% | TMEM16A Ca cntr inactive | YFP-HEK293 quench inactive | ClC-1 rat inh inactive
COc1ccc(S(=O)(=O)NCC2CCCN(C(=O)CSC)C2)cc1 (stereo not given)	none
Cc1ccc(F)cc1NC(=O)c1ccc(NS(=O)(=O)c2ccc(Br)s2)cc1	TMEM16A inh 25 | TMEM16A reconf inactive | TMEM16A Ca cntr inactive | YFP-HEK293 quench inactive | ClC-1 rat inh inactive
COc1cccc(CNCCc2c[nH]c3ccccc23)c1OCc1ccccc1	TAAR1 antagonist 54, TMEM16A inh 25 | TMEM16A reconf 54% | TMEM16A Ca cntr inactive | YFP-HEK293 quench inactive | ClC-1 rat inh inactive
O=C(c1sccc1-c1ccccc1)N1CCN(S(=O)(=O)c2ccccc2F)CC1	none
O=C(OCc1ccc(Cl)cc1)c1ccccc1C(=O)c1ccccc1	TMEM16A inh 100 | TMEM16A reconf inactive | TMEM16A Ca cntr inactive | YFP-HEK293 quench inactive | ClC-1 rat inh inactive
Cc1nn(-c2nc(-c3ccco3)cc(C(F)(F)F)n2)c(C)c1Br	TMEM16A inh 25 | TMEM16A reconf inactive | TMEM16A Ca cntr inactive | YFP-HEK293 quench inactive | ClC-1 rat inh inactive
CCCCCSc1nnc(-c2cc(Br)ccc2N)c(=O)[nH]1	TMEM16A inh 25 | TMEM16A reconf inactive | TMEM16A Ca cntr inactive | YFP-HEK293 quench inactive | ClC-1 rat inh inactive
CN(C)c1nc(C=C(C#N)C#N)c(Cl)n1-c1ccc(F)cc1	none (no result: TMEM16A inh)
O=C(NNC(=O)c1ccccc1[N+](=O)[O-])c1ccc(NS(=O)(=O)c2cccs2)cc1	none
O=C(NCc1ccc(Cl)cc1Cl)c1ccccn1	TMEM16A inh 25 | TMEM16A reconf inactive | TMEM16A Ca cntr inactive | YFP-HEK293 quench inactive | ClC-1 rat inh inactive
Cc1cc(C)nc(SCC(=O)Nc2ccc(N3CCOCC3)c(Cl)c2)n1	TMEM16A inh 100 | TMEM16A reconf inactive | TMEM16A Ca cntr inactive | YFP-HEK293 quench inactive | ClC-1 rat inh inactive

Bioassay records (PubChem)
